An excerpt weighted towards active compounds, which were near 1.9% of everything screened.
HCV core dimer: blocks dimerization of HCV core protein; TR-FRET GST/Flag-core106 dimerization, 1536-well; inhibition, % at 5 µM; 300,000 compounds, 0.33% hits; AID 1899;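 active means inhibition above the mean of all tested compounds plus 3 SD, set per screening campaign, cut at about 45% in these data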
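Assay system: Tagged HCV core106 pair (GST and Flag) | Buffer or medium: KF-containing HEPES buffer, pH 7.45, DTT, CHAPS, BSA | Also added: Eu donor and XL665 acceptor anti-tag antibodies | Dosing: One concentration, 5 µM, in 0.5% DMSO | Timing: 4 h at 22.5 °C | Technique: TR-FRET 671 and 617 nm emission | Repeats: Singlicate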
TbMetRS inhib: blocks T. brucei methionyl-tRNA synthetase activity | inhibition, % at 11.9 µM | purified T. brucei MetRS, ATP depletion, Kinase-Glo luminescence | 360,000 compounds, 0.4% hits;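 active means inhibition above a per-plate cutoff of the control wells' mean inhibition plus 3 SD, cut at about 5.5% in these data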;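 further: 0% = DMSO wells median and 100% = median of wells with control inhibitor compound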
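Material: T. brucei methionyl-tRNA synthetase, purified; reagent: substrates ATP, L-methionine and bulk Escherichia coli tRNA; dosing: 11.9 µM single point; timing: 15 min plus 2 h at 25 °C; detection: luminescence of leftover ATP; evaluation: % inhibition; control set: DMSO-only wells as low control; replicates: singlicate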
Pemphigus Ab inh: blocks pemphigus antibody binding to human desmoglein-3; P32926; AID 588358; binding (percent of control), % at 10 µM; DSG3-coupled beads, scFv-anti-DSG3-GFP binding, flow cytometry; active compounds read low; 310,000 compounds, 0.48% hits;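 active means binding more than 3 SD below its plate's average and above zero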;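 further: hits lower antibody fragment binding to DSG3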
Rce1 inh: yeast Ras-converting enzyme inhibition | Q03530 | yeast membranes, quenched prenylated peptide cleavage fluorescence | calls only | 290,000 compounds, 0.27% hits | AID 2563;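 active means fall in fluorescence gain of 50% or more versus controls, with final raw signal at or below 3038400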;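 further: plate controls were neutral control wells for no effect and wells lacking membranes for full effect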
Target sequence (Q03530 whole entry, looked up): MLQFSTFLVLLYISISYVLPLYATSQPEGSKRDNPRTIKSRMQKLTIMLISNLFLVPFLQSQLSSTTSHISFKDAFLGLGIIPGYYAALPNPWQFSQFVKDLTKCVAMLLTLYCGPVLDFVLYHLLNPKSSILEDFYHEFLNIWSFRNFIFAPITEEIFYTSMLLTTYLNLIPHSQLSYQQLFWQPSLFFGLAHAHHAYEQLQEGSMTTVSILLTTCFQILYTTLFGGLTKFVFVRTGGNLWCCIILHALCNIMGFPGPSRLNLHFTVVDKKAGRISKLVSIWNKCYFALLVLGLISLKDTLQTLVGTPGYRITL
NadD block: inhibitors of Staphylococcus aureus NadD | inhibition, % at 20 µM | purified NadD enzyme, colorimetric absorbance read-out | 360,000 compounds, 0.78% hits; in the data active means inhibition above about 26%
Starred values were filed as active, the others as inactive; i = inactive; / = no result given; + = active, no number; ! = repeats disagree.

SMILES	HCV core dimer	TbMetRS inhib	Pemphigus Ab inh	Rce1 inh	NadD block
Cc1ccc(C(=O)Nc2nc(-c3ccc([N+](=O)[O-])cc3)cs2)o1	51.7*	-0.8	98.0	i	1.5
CC(C)C(C(=O)O)N1C(=O)/C(=C/C=C/c2ccco2)SC1=S (configuration not stated)	57.2*	0.2	76.4*	i	45.8*
Cc1ccc(NC(=O)c2cc3c(s2)CCC3)cc1S(=O)(=O)N1CCOCC1	5.7	-0.2	98.3	i	7.5
Cc1ccc(-c2c(C(=O)N/N=C/c3ccoc3)nnn2-c2nonc2N)cc1	2.0	-0.7	105.1	i	1.0
CC(=O)Nc1ccc(CNc2nc(NCc3cccs3)nc3ccsc23)cc1	/	3.6	/	/	8.4
CCC(C)NC(=O)CSC1=Nc2ccccc2C2=NC(CC(=O)NCc3ccc(F)cc3)C(=O)N12 (configuration not stated)	-7.8	-0.9	102.0	+	-1.3
CCOC(=O)c1c(-c2ccco2)csc1NC(=O)CSc1nnc(N)s1	48.4*	-0.5	99.0	i	9.3
O=C(Cc1cn2ccsc2n1)NCc1ccccc1	-1.4	-0.3	98.1	i	2.0
COC(C/C=C/[C@H](O)[C@H](C)OCc1ccccc1)OC	7.2	-0.2	106.4	+	-1.1
CSc1nc(N(C)CCO)c2sc3nc(-c4ccco4)c4c(c3c2n1)CCC4	80.3*	0.0	101.5	i	9.5
COC(=O)c1ccc(C(=O)OC)c(NC(=O)COC(=O)c2ccccc2OC)c1	1.4	0.2	-8.0*	i	-0.6
C=CCn1c(COc2ccccc2)nnc1SCc1ccc(C#N)cc1	1.1	-1.0	107.2	i	-5.0
O=C(NC(=S)Nc1ccc(S(=O)(=O)N2CCCC2)cc1)C1CCC1	2.7	0.3	100.2	i	-4.4
Cn1cnnc1SCc1cccc(Br)c1	2.6	-0.4	41.1*	i	7.8
COc1cccc(/C=N/NC(=O)c2cc(-c3ccccn3)nc3ccccc23)c1O	/	-0.4	103.3	/	47.5*
CCc1nc2ccc(C(=O)N3CCN(CC)CC3)cc2nc1CC	-3.1	-0.8	115.3	i	-3.6
Cc1c(C(=O)NCc2ccc3c(c2)OCO3)sc2nc(-c3ccc(F)cc3)cn12	8.0	-0.5	91.4	i	3.4
Cc1ccc2nc(Cl)c(C3CC(c4cccs4)=NN3C(=O)CCCC(=O)O)cc2c1 (configuration not stated)	12.8	-0.2	94.6	+	6.2
Oc1ccc(C=Nc2ccc3ncccc3c2)c(O)c1	62.7*	/	/	i	/
CC(C)(C)NC(=O)C(OC(=O)c1cccs1)c1ccc(F)cc1 (configuration not stated)	-3.9	0.0	-16.3*	i	-5.6
CC(Sc1nnc(N)s1)C(=O)Nc1ccc2c(c1)OCO2 (configuration not stated)	/	-0.7	89.1*	/	5.4
CCc1cc(=O)oc2cc(C)cc(OCC(=O)N3CCC(C(=O)O)CC3)c12	1.0	0.7	97.3	i	1.1
CCN(CC)S(=O)(=O)c1ccc(-c2nnc(SCC(=O)Nc3ccc(OC)cc3)o2)cc1	3.3	-1.2	/	i	12.1
CCN(C(=O)COC(=O)c1cc(-c2cccs2)nc2ccccc12)C1CCS(=O)(=O)C1 (configuration not stated)	4.1	-0.7	95.0	+	-1.2
COc1ccc(-c2ccnc3nc(-n4cccc4)nn23)cc1	13.3	-0.5	97.6	i	-1.3
SMILES	HCV core dimer	TbMetRS inhib	Pemphigus Ab inh	Rce1 inh	NadD block
CCOC(=O)c1[nH]c2ccccc2c1CCCN1C(=O)c2ccccc2C1=O	3.1	-1.2	/	i	-10.5
COc1ccc(-c2cn3c(C)c(C(=O)NC(C)C)sc3n2)cc1	-0.7	0.1	47.4*	i	-3.0
COc1ccc(N2CCN(C(=O)CCCCCn3c(=O)[nH]c4ccsc4c3=O)CC2)cc1	-0.5	5.0	100.4	i	0.4
CN(C(=O)COC(=O)c1ccc(Cl)c(S(=O)(=O)N2CCCCCC2)c1)C1CCS(=O)(=O)C1 (configuration not stated)	/	-0.3	103.0	/	-2.3
CCOC(=O)Cn1c(=NC(=O)c2nc3ccccc3s2)sc2cc(S(N)(=O)=O)ccc21	12.2	-1.0	88.1	i	19.2
ClC(Cl)(c1nnnn1-c1ccccc1)c1nnnn1-c1ccccc1	1.0	-0.4	77.2*	/	3.8
CC(C)CC1=C/C(=C/c2ccc(-c3ccccc3)o2)C(=O)O1	23.9	-0.1	95.5	i	74.4*
COC(=O)c1ccc(CNC(=O)Cn2cnnn2)cc1	/	0.6	80.6*	i	-5.6
C=CCNc1ncnc2c1cnn2-c1ccc(Cl)cc1	-10.2	-0.4	99.1	i	-6.4
CC(C)C[C@@H](CN1CCC[C@@H]1CN1C(=O)C(=O)NC[C@@H]1Cc1ccccc1)N1C[C@H](Cc2ccccc2)N(CC2CCCCC2)C(=O)C1=O	/	-0.8	/	/	19.1
c1coc(-c2ccnc3nc(-n4cccc4)nn23)c1	56.5*	-0.3	77.1	i	11.4
CCOC(=O)c1cn(-c2ccc([N+](=O)[O-])cc2)c2cc(Cl)c([N+](=O)[O-])cc2c1=O	-13.9	-1.3	61.8*	i	9.7
CCOC(=O)C1=C(CSc2nc3c(cc2C#N)CN(C)CC3)OC(N)=C(C#N)C1c1ccc(F)cc1 (configuration not stated)	44.1	-0.4	100.2	i	15.9
COc1ccc(S(=O)(=O)N2CCCCC2)cc1NC(=O)CCNC(=O)c1ccc(Cl)cc1	/	0.0	49.7*	/	-0.2
O=C(NC1CC1)c1ccc2c(c1)N(Cc1ccccc1)CCS2	2.6	0.5	93.0	+	-3.5
O=C(COC(=O)c1ccc(O)cc1)NC1CCCC1	-2.9	-0.9	101.0	i	-5.4
CCOC(=O)CSCC(=O)Nc1c(C(=O)C2CC2)oc2ccccc12	-4.0	-1.4	119.7	i	-3.3
Cc1cccc(C(=O)N2CCc3cc(-c4nc(NC(=O)Cn5nnc6ccccc6c5=O)sc4C)ccc32)c1	52.1*	/	/	i	/
Cc1ccc2[nH]c(C)c(CCN(Cc3cccnc3)C(=S)NC(C)(C)C)c2c1	-2.2	-1.0	106.0	i	-5.8
CC1(C(=O)N/N=C/c2ccc3c(c2)OCO3)CC1(Br)Br (configuration not stated)	3.8	-0.3	118.4	i	-5.6
Cc1ccc(C(=O)NC(=S)Nc2ccc(-c3ccc(CO)o3)cc2)cc1	22.2	0.0	95.3	i	-0.3
CS(=O)(=O)N1Cc2cc(C(=O)NCC3CCCCC3)nc(-c3cccc(-c4cccnc4)c3)c2[C@H]1CCO	/	-0.6	/	/	-6.6
COc1ccc(/C=N/NS(=O)(=O)c2ccc(F)cc2)cc1COc1cc(F)ccc1[N+](=O)[O-]	48.5*	0.2	102.0	i	14.3
Cc1cc(C(=O)N/N=C2\CC(=O)c3ccccc32)c(C)n1-c1ccc(F)cc1	71.4*	-1.4	98.3	i	31.2*

Screens deposited in PubChem BioAssay by several laboratories.
